Laboratory results: ChEMBL document CHEMBL2331333, “Synthesis, biological evaluation of new oxazolidino-sulfonamides as potential antimicrobial agents” (2013)
In brackets after ≈: the same amount, converted by molar mass. Activity calls are given as the source filed them. The rule behind the calls is not given here.

Experiments:
Staphylococcus [1] = assay: Antibacterial activity against Staphylococcus MLS-16 MTCC 2940 after 24 hrs by agar dilution method; type: functional; conditions: MLS-16 MTCC 2940, 24 h
Pseudomonas aeruginosa [2] = assay: Antibacterial activity against Pseudomonas aeruginosa MTCC 2453 after 24 hrs by agar dilution method; type: functional; conditions: MTCC 2453, 24 h
Bacillus subtilis [3] = assay: Antibacterial activity against Bacillus subtilis MTCC 121 after 24 hrs by agar dilution method; type: functional; conditions: MTCC 121, 24 h
Candida albicans [4] = assay: Antifungal activity against Candida albicans MTCC 3017 after 48 hrs by agar dilution method; type: functional; conditions: MTCC 3017, 48 h
In short: (§1)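 Same disk/dilution format as the antibacterial assay, on potato dextrose agar (39 g/L). Compounds were from DMSO stock, loaded at 1 to 80 per disk, in triplicate. Plates were incubated at 28 ± 2 °C for 48 h. MIC was the lowest amount that arrested growth. Equivalent DMSO served as solvent control.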

Micrococcus luteus [5] = assay: Antibacterial activity against Micrococcus luteus MTCC 2470 at 80 ug/ml after 24 hrs by agar dilution method; type: functional, organism-based
[6] = system: Mycobacterium tuberculosis; assay: Antibacterial activity against Mycobacterium tuberculosis H37Rv after 2 to 3 weeks by broth microdilution method; type: functional
In short: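 M. tuberculosis H37Rv, first screened at a single concentration of 32 in triplicate in a microtiter plate (microplate dilution assay). Compounds active in this screen were then taken to MIC determination by broth microdilution. Compounds were dissolved in DMSO.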

Bacillus subtilis [7] = assay: Antibacterial activity against Bacillus subtilis MTCC 121 at 80 ug/ml after 24 hrs by agar dilution method; type: functional, organism-based
[8] = system: Mycobacterium tuberculosis; assay: Antibacterial activity against Mycobacterium tuberculosis H37Rv at 32 ug/ml […] by agar dilution method; type: functional, organism-based
Staphylococcus aureus [9] = assay: Antibacterial activity against Staphylococcus aureus MTCC 96 after 24 hrs by agar dilution method; type: functional; conditions: MTCC 96, 24 h
Raoultella planticola = assay: Antibacterial activity against Klebsiella planticola MTCC 530 at 80 ug/ml after 24 hrs by agar dilution method; type: functional, organism-based
Escherichia coli = assay: Antibacterial activity against Escherichia coli MTCC 739 at 80 ug/ml after 24 hrs by agar dilution method; type: functional, organism-based
Candida albicans [10] = assay: Antifungal activity against Candida albicans MTCC 3017 at 80 ug/ml after 48 hrs by agar dilution method; type: functional, organism-based; in short: as §1
Staphylococcus aureus [11] = assay: Antibacterial activity against Staphylococcus aureus MTCC 96 at 80 ug/ml after 24 hrs by agar dilution method; type: functional, organism-based
Pseudomonas aeruginosa [12] = assay: Antibacterial activity against Pseudomonas aeruginosa MTCC 2453 at 80 ug/ml after 24 hrs by agar dilution method; type: functional, organism-based
Staphylococcus [13] = assay: Antibacterial activity against Staphylococcus MLS-16 MTCC 2940 at 80 ug/ml after 24 hrs by agar dilution method; type: functional, organism-based
Micrococcus luteus [14] = assay: Antibacterial activity against Micrococcus luteus MTCC 2470 at 20 ug/ml after 24 hrs by disk diffusion method; type: functional; conditions: MTCC 2470, 24 h, read-out: IZ
Pseudomonas aeruginosa [15] = assay: Antibacterial activity against Pseudomonas aeruginosa MTCC 2453 at 20 ug/ml after 24 hrs by disk diffusion method; type: functional; conditions: MTCC 2453, 24 h, read-out: IZ
Staphylococcus [16] = assay: Antibacterial activity against Staphylococcus MLS-16 MTCC 2940 at 20 ug/ml after 24 hrs by disk diffusion method; type: functional; conditions: MLS-16 MTCC 2940, 24 h, read-out: IZ
Micrococcus luteus [17] = assay: Antibacterial activity against Micrococcus luteus MTCC 2470 after 24 hrs by agar dilution method; type: functional; conditions: MTCC 2470, 24 h
Staphylococcus aureus [18] = assay: Antibacterial activity against Staphylococcus aureus MTCC 96 at 20 ug/ml after 24 hrs by disk diffusion method; type: functional; conditions: MTCC 96, 24 h, read-out: IZ
Candida albicans [19] = assay: Antifungal activity against Candida albicans MTCC 3017 at 20 ug/ml after 24 hrs by disk diffusion method; type: functional; conditions: MTCC 3017, 24 h, read-out: IZ
Bacillus subtilis [20] = assay: Antibacterial activity against Bacillus subtilis MTCC 121 at 20 ug/ml after 24 hrs by disk diffusion method; type: functional; conditions: MTCC 121, 24 h, read-out: IZ

Row | Structure (SMILES) | MIC (Staphylococcus [1]) | MIC (Pseudomonas aeruginosa [2]) | MIC (Bacillus subtilis [3]) | MIC (Candida albicans [4]) | Activity (Micrococcus luteus [5]) | Activity (Bacillus subtilis [7]) | Activity [8] | MIC (Staphylococcus aureus [9]) | Activity (Raoultella planticola) | Activity (Escherichia coli) | Activity (Candida albicans [10]) | Activity (Staphylococcus aureus [11]) | Activity (Pseudomonas aeruginosa [12]) | Activity (Staphylococcus [13]) | also measured
1 | O=C1O[C@@H](CNS(=O)(=O)c2ccc(F)cc2)CN1c1ccc(N2CCOCC2)c(F)c1 | 10 µg/mL (≈ 22.1 µM) | 10 µg/mL (≈ 22.1 µM) | 10 µg/mL (≈ 22.1 µM) | 10 µg/mL (≈ 22.1 µM) | inactive | – | – | – | – | – | – | – | – | – | MIC [6]: 1 µg/mL (≈ 2.21 µM)
2 | O=C1O[C@@H](CNS(=O)(=O)c2ccc(Oc3ccccc3)cc2)CN1c1ccc(N2CCSCC2)c(F)c1 | 8 µg/mL (≈ 14.7 µM) | 20 µg/mL (≈ 36.8 µM) | – | 20 µg/mL (≈ 36.8 µM) | inactive | inactive | inactive | 8 µg/mL (≈ 14.7 µM) | inactive | inactive | – | – | – | – | –
3 | O=C1O[C@@H](CNS(=O)(=O)c2cc(S(=O)(=O)c3ccccc3)cs2)CN1c1ccc(N2CCOCC2)c(F)c1 | – | – | – | – | inactive | inactive | inactive | – | inactive | inactive | inactive | inactive | inactive | inactive | –
4 | O=C1O[C@@H](CNS(=O)(=O)c2cccc(Cl)c2)CN1c1ccc(N2CCSCC2)c(F)c1 | – | 10 µg/mL (≈ 20.6 µM) | 20 µg/mL (≈ 41.2 µM) | – | inactive | – | inactive | – | inactive | inactive | inactive | inactive | – | inactive | –
5 | O=C1O[C@@H](CNS(=O)(=O)c2ccc(F)cc2Cl)CN1c1ccc(N2CCOCC2)c(F)c1 | 20 µg/mL (≈ 41 µM) | – | 8 µg/mL (≈ 16.4 µM) | – | inactive | – | inactive | 20 µg/mL (≈ 41 µM) | inactive | inactive | inactive | – | inactive | – | –
6 | O=C1O[C@@H](CNS(=O)(=O)c2cccs2)CN1c1ccc(N2CCOCC2)c(F)c1 | 4 µg/mL (≈ 9.06 µM) | 4 µg/mL (≈ 9.06 µM) | 4 µg/mL (≈ 9.06 µM) | 4 µg/mL (≈ 9.06 µM) | – | – | inactive | 4 µg/mL (≈ 9.06 µM) | inactive | inactive | – | – | – | – | zone of inhibition at 20 µg/mL (Micrococcus luteus [14]): 15 mm; zone of inhibition at 20 µg/mL (Pseudomonas aeruginosa [15]): 19 mm; zone of inhibition at 20 µg/mL (Staphylococcus [16]): 18 mm; MIC (Micrococcus luteus [17]): 6 µg/mL (≈ 13.6 µM); zone of inhibition at 20 µg/mL (Staphylococcus aureus [18]): 20 mm; zone of inhibition at 20 µg/mL (Candida albicans [19]): 18 mm; zone of inhibition at 20 µg/mL (Bacillus subtilis [20]): 20 mm
